In ChEMBL document CHEMBL4673252, “Discovery and Early Clinical Development of Isobutyl 1-[8-Methoxy-5-(1-oxo-3H-isobenzofuran-5-yl)-[1,2,4]triazolo[1,5-a]pyridin-2-yl]cyclopropanecarboxylate (LEO 39652), a Novel "Dual-Soft" PDE4 Inhibitor for Topical Treatment of Atopic Dermatitis” (J Med Chem, 2020):

Key:
[1] = Clearance in human liver microsomes at 0.5 uM incubated for 40 mins in presence of NADPH by LC-MS/MS analysis; format: ADME, Microsome; conditions: read-out: CLH
In short: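 Human liver microsomes (0.5 mg/mL) with 1 mM NADPH and 0.5 μM test compound, incubated for 40 min. Samples were taken before NADPH and at 5, 10, 20, 40 min, quenched with cold acetonitrile containing internal standard, and analysed by LC-MS/MS. Control incubations in buffer and without NADPH. Apparent clearance was calculated from depletion.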

[2] = Half life in human whole blood at 0.1 uM by LC-MS/MS analysis; format: ADME, tissue-based
[3] = Half life in human keratinocytes at 1 uM by LC-MS/MS analysis; format: ADME, cell-based, Keratinocyte
In short: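 Plated human epidermal keratinocytes (1 × 10⁴ cells/well) with 1 μM compound in duplicate for up to 24 h; sampled at 0, 1, 2, 4, 24 h, acetonitrile precipitation, LC-MS/MS. Controls in growth medium. Half-life reported.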

[4] = Clearance in human hepatocytes at 10 uM by UPLC/TOF-MS analysis; format: ADME, cell-based, Hepatocyte
[5] = Clearance in mini pig hepatocytes at 10 uM by UPLC/TOF-MS analysis; format: ADME, cell-based, Sus scrofa domesticus, Hepatocyte; conditions: read-out: CLH
[6] = Drug exposure in human assessed as ratio of drug level to total AUC at 0.25% of Isobutyl 1-[8-Methoxy-5-(1-oxo-3H-isobenzofuran-5-yl)-[1,2,4]-triazolo[1,5-a]pyridin-2-yl]cyclopropanecarboxylate dosed via topical administration in lipid cream; format: ADME, organism-based; conditions: in vivo, topical_or_ocular
[7] = Drug exposure in Isobutyl 1-[8-Methoxy-5-(1-oxo-3H-isobenzofuran-5-yl)-[1,2,4]-triazolo[1,5-a]pyridin-2-yl]cyclopropanecarboxylate dosed cynomolgus monkey assessed as ratio of drug level to total AUC; format: ADME, organism-based, Macaca fascicularis; conditions: in vivo
In short: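 Blood was drawn at 0.25–24 h after infusion start and 6, 12, 24 h after infusion end into EDTA-K3, then plasma stabilized with ascorbic acid. LC-MS/MS quantification of parent and metabolites; noncompartmental PK.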

[8] = Drug exposure in of Isobutyl 1-[8-Methoxy-5-(1-oxo-3H-isobenzofuran-5-yl)-[1,2,4]-triazolo[1,5-a]pyridin-2-yl]cyclopropanecarboxylate dosed Gottingen mini pig assessed as ratio of drug level to total AUC at 0.5 to 2 mg/kg, iv measured up to 24 hrs by LC-MS/MS analysis; format: ADME, organism-based, Sus scrofa domesticus; conditions: in vivo, BLD = below limit of detection, dose 0.5-2 mg/kg
[9] = Cmax in cynomolgus monkey at 30 mg/kg, sc dosed as single administration; format: ADME, organism-based, Macaca fascicularis; parameters: route subcutaneous, dose 30 mg/kg; conditions: in vivo
In short: (§1)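 Single subcutaneous dose of 30 mg/kg.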

[10] = Cmax in human patient with atopic dermatitis at 0.25% dosed topically as lipid cream; format: ADME, organism-based; parameters: dose 0.25 %; conditions: in vivo, topical or ocular
[11] = AUC (0 to 24 hrs) in cynomolgus monkey at 30 mg/kg, sc dosed as single administration; format: ADME, organism-based, Macaca fascicularis; parameters: time < 24 hr, route subcutaneous, dose 30 mg/kg; conditions: in vivo; in short: as §1
[12] = AUC (0 to 24 hrs) in human patient with atopic dermatitis at 0.25% dosed topically as lipid cream; format: ADME, organism-based; parameters: time < 24 hr, dose 0.25 %; conditions: in vivo, topical or ocular

Compound | CLint scaled at 0.5 µM [1] | half-life at 0.1 µM [2] | half-life at 1 µM [3] | further results
CCCOC(=O)C1(c2nc3c(OC)ccc(-c4ccc5c(c4)COC5=O)n3n2)CC1 | 139 mL/min/kg | 0.217 h | > 12 h | 
COc1ccc(-c2cccc3c2COC3=O)n2nc(C3CC3)nc12 | < 10 mL/min/kg | 0.25 h | > 12 h | 
COc1ccc(-c2ccc3c(c2)COC3=O)n2nc(C3(C(=O)OC4COC4)CC3)nc12 | 97 mL/min/kg | < 0.167 h | > 12 h | 
COc1ccc(-c2ccc3c(c2)COC3=O)n2nc(C3(C(=O)NCC(C)C)CC3)nc12 | > 200 mL/min/kg | < 0.167 h | 10 h | 
CCOC(=O)C1(c2nc3c(OC)ccc(-c4ccc5c(c4)COC5=O)n3n2)CC1 | 140 mL/min/kg | 0.183 h | > 12 h | 
COC(=O)C1(c2nc3c(OC)ccc(-c4ccc5c(c4)COC5=O)n3n2)CC1 | 193 mL/min/kg | < 0.167 h | > 12 h | 
CCCCOC(=O)C1(c2nc3c(OC)ccc(-c4ccc5c(c4)COC5=O)n3n2)CC1 | > 200 mL/min/kg | 0.333 h | 10 h | 
COc1ccc(-c2cccc(C#N)c2)n2nc(C3(CCO)CC3)nc12 | 16 mL/min/kg |  |  | 
COc1ccc(-c2cccc(C#N)c2)n2nc(C3(CC(=O)O)CC3)nc12 | < 10 mL/min/kg |  |  | 
CC[C@H](C)OC(=O)C1(c2nc3c(OC)ccc(-c4ccc5c(c4)COC5=O)n3n2)CC1 | > 200 mL/min/kg | 0.183 h | > 12 h | 
COc1ccc(-c2ccc3c(c2)COC3=O)n2nc(C3(C(=O)OC[C@@H](C)CO)CC3)nc12 | 64 mL/min/kg | < 0.167 h | > 12 h | 
COc1ccc(-c2ccc3c(c2)COC3=O)n2nc(C3(C(=O)OC4CCCCCC4)CC3)nc12 | > 200 mL/min/kg | 0.567 h | 3.7 h | 
COc1ccc(-c2cccc(C#N)c2)n2nc(C3(CCC(=O)O)CC3)nc12 | 16 mL/min/kg |  |  | 
COc1ccc(-c2cccc(C#N)c2)n2nc(C3(C(=O)OCC(C)C)CC3)nc12 | > 200 mL/min/kg | > 1 h | > 12 h | 
COc1ccc(-c2ccc3c(c2)COC3=O)n2nc(C3(C(=O)OC4CCCC4)CC3)nc12 | > 200 mL/min/kg | 0.283 h | 12 h | 
COc1ccc(-c2ccc(C(=O)O)c(CO)c2)n2nc(C3(C(=O)OCC(C)(C)O)CC3)nc12 |  |  |  | CLhep predicted at 10 µM [4]: 7.1 mL/min/kg; CLint scaled at 10 µM [5]: 13 mL/min/kg; Drug uptake [6]: 1%; Drug uptake [7]: 1%; Drug uptake [8]: Bld; Cmax ([9]; read-out: Cmax): 10.5 ng/mL; Cmax [10]: 0.029 ng/mL; AUC(0-t) at 24 h [11]: 19.4 ng·h/mL; AUC(0-t) at 24 h [12]: 0.27 ng·h/mL
COc1ccc(-c2ccc3c(c2)COC3=O)n2nc(C3(C(=O)OC4CCC4)CC3)nc12 | > 200 mL/min/kg | < 0.167 h | > 9 h | 

Compound | CLint scaled at 0.5 µM [1] | half-life at 0.1 µM [2] | half-life at 1 µM [3] | further results
COc1ccc(-c2ccc3c(c2)COC3=O)n2nc(C3(C(=O)O[C@@H]4CCOC4)CC3)nc12 | 101 mL/min/kg | < 0.167 h | > 12 h | 
COc1ccc(-c2ccc3c(c2)COC3=O)n2nc(C3(C(=O)OC(C)C)CC3)nc12 | 97 mL/min/kg | 0.183 h | > 12 h | 
COc1ccc(-c2cccc3c2COC3=O)n2nc(C3(C(=O)NCC(C)C)CC3)nc12 | 95 mL/min/kg | > 1 h | > 12 h | 
COc1ccc(-c2ccc3c(c2)COC3=O)n2nc(C3CC3)nc12 | 64 mL/min/kg | 0.2 h | > 12 h | 
COc1ccc(-c2cccc(C#N)c2)n2nc(C3(C(=O)O)CC3)nc12 | < 10 mL/min/kg |  |  | 
COC(=O)c1ccc(-c2ccc(OC)c3nc(C4CC4)nn23)cc1 | > 200 mL/min/kg | > 1 h | > 12 h | 
COc1ccc(-c2cccc(C#N)c2)n2nc(C3(COC(=O)C(C)C)CC3)nc12 | > 200 mL/min/kg | 0.467 h | 1.2 h | 
COc1ccc(-c2ccc3c(c2)COC3=O)n2nc(C3(C(=O)OC(C)(C)C)CC3)nc12 | > 200 mL/min/kg | 0.183 h | > 12 h | 
COc1ccc(-c2cccc(C#N)c2)n2nc(C3(CO)CC3)nc12 | < 10 mL/min/kg |  |  | 
COC(=O)c1ccc(-c2ccc(OC)c3nc(C4(C(=O)NCC(C)C)CC4)nn23)cc1 | > 200 mL/min/kg |  | 9 h | 
COC(=O)c1cccc(-c2ccc(OC)c3nc(C4(C(=O)NCC(C)C)CC4)nn23)c1 | > 200 mL/min/kg | > 1 h | > 12 h | 
COC(=O)c1cccc(-c2ccc(OC)c3nc(C4CC4)nn23)c1 | > 200 mL/min/kg | > 1 h | > 12 h | 
COc1ccc(-c2ccc3c(c2)COC3=O)n2nc(C3(C(=O)O[C@H]4CCOC4)CC3)nc12 | 77 mL/min/kg | < 0.167 h | > 12 h | 
COc1ccc(-c2ccc3c(c2)COC3=O)n2nc(C3(C(=O)OC4CCCCC4)CC3)nc12 | > 200 mL/min/kg | 0.383 h | > 12 h | 
COc1ccc(-c2ccc3c(c2)COC3=O)n2nc(C3(C(=O)OCC(C)(C)O)CC3)nc12 | 66 mL/min/kg | 0.2 h | > 12 h | CLhep predicted at 10 µM [4]: 16 mL/min/kg; CLint scaled at 10 µM [5]: > 26 mL/min/kg; Drug uptake ([6]; BLD = below limit of detection): Bld; Drug uptake [7]: 0.1%; Drug uptake [8]: Bld; Cmax ([9]; BLD = below limit of detection): Bld; AUC ([11]; 24 h, BLD = below limit of detection): Bld
COc1ccc(-c2ccc3c(c2)COC3=O)n2nc(C3(C(=O)OC[C@H](C)CO)CC3)nc12 | 66 mL/min/kg | < 0.167 h | > 12 h | 
COc1ccc(-c2cccc(C#N)c2)n2nc(C3(CCCO)CC3)nc12 | 33 mL/min/kg |  |  | 
